Legend:
KB = assay: Cytotoxicity against human KB cells; format: functional
[1] = Selectivity index, ratio of CC50 for human KB cells to IC50 for Plasmodium falciparum K1; format: functional
[2] = Selectivity index, ratio of CC50 for human KB cells to IC50 for Plasmodium falciparum VS1; format: functional
Plasmodium falciparum [3] = assay: Antimalarial activity against chloroquine, pyrimethamine and cycloguanil-resistant Plasmodium falciparum VS1 after 24 hrs; format: functional, organism-based; conditions: VS1, 24 h
Outline: (§1)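 [³H]hypoxanthine incorporation assay. Compounds dissolved in DMSO and serially diluted in assay medium, final DMSO ≤0.01%. P. falciparum culture at 0.5% parasitaemia (65-75% ring stage), 2.5% haematocrit. Incubated 24 h at 37 °C in 5% CO₂, then [³H]hypoxanthine (0.1 µCi/well) added for a further 24 h. Incorporated radioactivity counted by scintillation. IC50 obtained by curve fitting. Chloroquine diphosphate used as standard.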

[4] = Selectivity index, ratio of CC50 for human KB cells to IC50 for Plasmodium falciparum 3D7; format: functional
Plasmodium falciparum [5] = assay: Antimalarial activity against chloroquine,pyrimethamine-resistant Plasmodium falciparum K1 after 24 hrs; format: functional, organism-based; conditions: K1, 24 h; outline: as §1
Plasmodium falciparum [6] = assay: Antimalarial activity against drug-sensitive Plasmodium falciparum 3D7 after 24 hrs; format: functional, organism-based; conditions: 3D7, 24 h; outline: as §1
Plasmodium berghei [7] = assay: Antiparasitemia activity against Plasmodium berghei infected mice (Mus musculus) at 10 mg/kg intravenous dose for 4 days; format: functional
Outline: (§2)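 CD-1 outbred male mice (20 g) were infected intravenously with 2×10^6 P. berghei AS parasitized red cells. Drug in 5% dextrose was given iv, 0.2 mL, at 2 h (day 0) and on days 1, 2, 3 and 4 post-infection. Day-5 Giemsa-stained blood films were counted, and results were expressed as % inhibition of mean group parasitaemia versus the untreated group.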

Plasmodium berghei [8] = assay: Antiparasitemia activity against Plasmodium berghei infected mice (Mus musculus) at 30 mg/kg subcutaneous dose for 4 days; format: functional
Outline: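 Male CD-1 outbred mice (20 g), infected intravenously with 2×10^6 P. berghei AS parasitized red cells, received subcutaneous 0.2 mL doses in 10% DMSO/0.05% Tween 80 in water at 2 h (day 0) and on days 1, 2, 3 and 4. Day-5 Giemsa blood smears were counted microscopically, and mean group parasitaemia was expressed as % inhibition versus untreated mice.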

Plasmodium berghei [9] = assay: Antiparasitemia activity against Plasmodium berghei infected mice (Mus musculus) at 30 mg/kg peroral dose for 4 days; format: functional; conditions: route oral
Outline: (§3)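 Peters' suppressive test: 20 g male CD-1 mice were infected iv with 2×10^6 P. berghei AS-parasitized erythrocytes. Compound was dosed orally, 0.2 mL, in standard suspending formula (0.5% Na carboxymethylcellulose, 0.5% benzyl alcohol, 0.4% Tween 80, 0.9% NaCl) at 2 h and on days 1–4 post-infection. Parasitaemia was read microscopically from Giemsa films on day 5 as % inhibition relative to the untreated group's arithmetic mean.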

Plasmodium berghei [10] = assay: Antiparasitemia activity against Plasmodium berghei infected mice (Mus musculus) at 100 mg/kg intravenous dose for 4 days; format: functional; outline: as §2
Plasmodium berghei [11] = assay: Antiparasitemia activity against Plasmodium berghei infected mice (Mus musculus) at 100 mg/kg peroral dose for 4 days; format: functional; conditions: route oral; outline: as §3

Structure (SMILES) | CC50 (KB) | Ratio CC50/IC50 [1] | Ratio CC50/IC50 [2] | IC50 (Plasmodium falciparum [3]) | Ratio CC50/IC50 [4] | IC50 (Plasmodium falciparum [5]) | IC50 (Plasmodium falciparum [6]) | Activity (Plasmodium berghei [7]) | Activity (Plasmodium berghei [8]) | Activity (Plasmodium berghei [9]) | Activity (Plasmodium berghei [10]) | Activity (Plasmodium berghei [11])
NNc1nc(N)nc2[nH]cnc12 | 1000 µM | 9.2 | 11.2 | 89.3 µM | 5.3 | 109 µM | 189 µM | – | – | – | – | –
OC[C@H]1O[C@@H](n2cnc3/c(=N\OCc4ccccc4)[nH]cnc32)[C@H](O)[C@@H]1O | 889 µM | – | 62.6 | 14.2 µM | 67.6 | – | 13.2 µM | – | – | – | – | –
Nc1nc2c(ncn2[C@@H]2O[C@H](CO)[C@@H](O)[C@H]2O)/c(=N\OCc2ccccc2)[nH]1 | – | – | – | 126 µM | – | – | 183 µM | – | – | – | – | –
CN(N)c1ncnc2[nH]cnc12 | – | – | – | 419 µM | – | 478 µM | 508 µM | – | – | – | – | –
C=CCO/N=c1/[nH]cnc2c1ncn2[C@@H]1O[C@H](CO)[C@@H](O)[C@H]1O | – | – | – | 34 µM | – | – | 3.31 µM | – | – | – | – | –
c1ccc(NNc2ncnc3[nH]cnc23)cc1 | 167 µM | – | 8.43 | 19.8 µM | 8.64 | – | 19.3 µM | – | – | – | – | –
CN(N)c1ncnc2c1ncn2[C@@H]1O[C@H](CO)[C@@H](O)[C@H]1O | 101 µM | 2.9 | 4.5 | 22.5 µM | 1.4 | 35.4 µM | 72.7 µM | – | – | – | – | –
COc1cc([C@@H]2c3cc4c(cc3[C@H](O)[C@H]3COC(=O)[C@H]23)OCO4)cc(OC)c1OC [PODOFILOX] | 0.048 µM | – | – | – | – | – | – | – | – | – | – | –
Nc1nc2c(ncn2[C@@H]2O[C@H](CO)[C@@H](O)[C@H]2O)/c(=N\O)[nH]1 | 281 µM | 25.9 | 21.1 | 13.3 µM | 17.5 | 10.8 µM | 16 µM | – | – | – | – | –
CON(C)c1ncnc2[nH]cnc12 | – | – | – | > 613 µM | – | > 613 µM | > 613 µM | – | – | – | – | –
CCN(CC)CCCC(C)Nc1ccnc2cc(Cl)ccc12 (centres undefined) [CHLOROQUINE] | 187 µM | – | – | – | – | – | – | 100% | – | – | – | –
ONc1ncnc2[nH]cnc12 | 1490 µM | 146 | 267 | 5.57 µM | 199 | 10.2 µM | 7.48 µM | – | 1.8% | 3.9% | – | –
OC[C@H]1O[C@@H](n2cnc3/c(=N\O)[nH]cnc32)[C@H](O)[C@@H]1O | 44.3 µM | 6.4 | 5.2 | 8.56 µM | 3.8 | 6.9 µM | 11.6 µM | – | – | – | – | –
CN(N)c1nc(N)nc2[nH]cnc12 | – | – | – | > 558 µM | – | > 558 µM | > 558 µM | – | – | – | – | –
CON(C)c1ncnc2c1ncn2[C@@H]1O[C@H](CO)[C@@H](O)[C@H]1O | 15.3 µM | 1.2 | <1 | 25.2 µM | <1 | 12.5 µM | 21.8 µM | – | – | – | – | –
NNc1nc(N)nc2c1ncn2[C@@H]1O[C@H](CO)[C@@H](O)[C@H]1O | 1360 µM | 136 | 112 | 12.2 µM | 134 | 10 µM | 10.2 µM | – | 14% | 22.3% | 43.9% | 26.8%
Nc1nc2[nH]cnc2/c(=N\O)[nH]1 | 45 µM | 5 | 2.7 | 16.8 µM | 1.6 | 9.03 µM | 27.8 µM | – | – | – | – | –
NNc1ncnc2c1ncn2[C@@H]1O[C@H](CO)[C@@H](O)[C@H]1O | 2.26 µM | <1 | <1 | 7.92 µM | <1 | 7.48 µM | 13.3 µM | – | – | – | – | –
c1ccc(CO/N=c2/[nH]cnc3[nH]cnc23)cc1 | – | – | – | 352 µM | – | – | 400 µM | – | – | – | – | –
NNc1ncnc2[nH]cnc12 | 49.3 µM | 2.2 | 2.6 | 18.8 µM | 2.1 | 22.1 µM | 23.1 µM | – | – | – | – | –
OC[C@H]1O[C@@H](n2cnc3c(NNc4ccccc4)ncnc32)[C@H](O)[C@@H]1O | 109 µM | – | 9.9 | 11 µM | 7.68 | – | 14.2 µM | – | – | – | – | –
CO/N=c1/[nH]cnc2[nH]cnc12 | 1260 µM | 3.6 | 2.1 | > 606 µM | 12.7 | 354 µM | 98.9 µM | – | – | – | – | –
CO/N=c1/[nH]c(N)nc2[nH]cnc12 | – | – | – | > 555 µM | – | 435 µM | 428 µM | – | – | – | – | –
CON(C)c1nc(N)nc2c1ncn2[C@@H]1O[C@H](CO)[C@@H](O)[C@H]1O | – | – | – | > 306 µM | – | > 306 µM | > 306 µM | – | – | – | – | –
CCc1nc(N)nc(N)c1-c1ccc(Cl)cc1 [PYRIMETHAMINE] | – | – | – | – | – | – | – | – | 100% | 100% | – | –
CO/N=c1/[nH]cnc2c1ncn2[C@@H]1O[C@H](CO)[C@@H](O)[C@H]1O | 6.16 µM | <1 | <1 | 9.87 µM | <1 | 20.6 µM | 11.4 µM | – | – | – | – | –
CO/N=c1/[nH]c(N)nc2c1ncn2[C@@H]1O[C@H](CO)[C@@H](O)[C@H]1O | 784 µM | 4.3 | 3.5 | 225 µM | 3.4 | 184 µM | 232 µM | – | – | – | – | –
CN(N)c1nc(N)nc2c1ncn2[C@@H]1O[C@H](CO)[C@@H](O)[C@H]1O | 1480 µM | 410 | 5008 | 0.29 µM | 533 | 3.6 µM | 2.27 µM | – | 28.3% | 12.3% | 14% | 4.8%
